Like-named read-outs stand apart in the source and are kept apart here. Where a SMILES comes first, the peptide text is derived from it.
Key:
Format in all cases: biochemical
caspase-3 (Casp3) = target: T1, caspase-3 (Casp3) (Homo sapiens, UniProt P42574); assay: Fluorometric enzyme inhibition assay, Casp3; conditions: SEM
T1 sequence (P42574 29-175 limits assumed): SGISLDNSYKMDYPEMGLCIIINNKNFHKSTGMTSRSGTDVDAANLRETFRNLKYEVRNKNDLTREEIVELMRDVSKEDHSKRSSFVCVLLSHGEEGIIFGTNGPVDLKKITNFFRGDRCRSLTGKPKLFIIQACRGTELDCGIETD
T1 sequence (P42574 176-277 limits assumed): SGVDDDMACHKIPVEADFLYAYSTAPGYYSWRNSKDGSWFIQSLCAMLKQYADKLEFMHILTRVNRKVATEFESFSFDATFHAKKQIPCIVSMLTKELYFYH
Summary of the method: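 Recombinant Casp3 produced in house, 2 nM/well, in 100 mM HEPES pH 7.0, 150 mM NaCl, 0.1% CHAPS, 1.5% sucrose, 10 mM DTT. Preincubated with DMSO-diluted test compound 5 min, 37 °C. AcDEVD-AFC (Km 7.6 μM) at 5 μM (384-well, duplicate) or 10 μM (96-well, triplicate). Fluorescence ex 400/em 505 nm at 37 °C, 40 min reading. Four-parameter IC50 converted to Ki via Cheng–Prusoff.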

caspase-2 (Casp2) = target: T2, caspase-2 (Casp2) (Homo sapiens, UniProt P42575); assay: Fluorometric enzyme inhibition assay, Casp2
T2 sequence (P42575 170-333 limits assumed): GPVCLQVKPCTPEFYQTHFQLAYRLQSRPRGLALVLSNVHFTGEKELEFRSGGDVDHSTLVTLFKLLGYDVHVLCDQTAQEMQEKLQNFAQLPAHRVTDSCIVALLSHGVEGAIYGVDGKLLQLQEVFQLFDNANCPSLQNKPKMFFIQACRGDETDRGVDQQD
T2 sequence (P42575 348-452 limits assumed): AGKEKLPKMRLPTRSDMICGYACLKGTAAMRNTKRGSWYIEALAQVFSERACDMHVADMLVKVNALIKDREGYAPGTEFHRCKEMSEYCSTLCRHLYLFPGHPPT
Summary of the method: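 In-house recombinant Casp2 in 100 mM MES pH 6.5, 150 mM NaCl, 0.1% CHAPS, 1.5% sucrose, 10 mM DTT. […] 384-well: 20 nM enzyme, 10 μM substrate, duplicate. 96-well: 5 nM, 25 μM, triplicate. AFC fluorescence (ex 400/em 505 nm) at 37 °C, 40 min point. Four-parameter IC50 fit, converted by Cheng–Prusoff.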

[1] = target: T3, circularly permutated caspase-2 (cpCasp2) (Homo sapiens, UniProt P42575); assay: Fluorometric enzyme inhibition assay, cpCasp2
T3 sequence (P42575 1-452): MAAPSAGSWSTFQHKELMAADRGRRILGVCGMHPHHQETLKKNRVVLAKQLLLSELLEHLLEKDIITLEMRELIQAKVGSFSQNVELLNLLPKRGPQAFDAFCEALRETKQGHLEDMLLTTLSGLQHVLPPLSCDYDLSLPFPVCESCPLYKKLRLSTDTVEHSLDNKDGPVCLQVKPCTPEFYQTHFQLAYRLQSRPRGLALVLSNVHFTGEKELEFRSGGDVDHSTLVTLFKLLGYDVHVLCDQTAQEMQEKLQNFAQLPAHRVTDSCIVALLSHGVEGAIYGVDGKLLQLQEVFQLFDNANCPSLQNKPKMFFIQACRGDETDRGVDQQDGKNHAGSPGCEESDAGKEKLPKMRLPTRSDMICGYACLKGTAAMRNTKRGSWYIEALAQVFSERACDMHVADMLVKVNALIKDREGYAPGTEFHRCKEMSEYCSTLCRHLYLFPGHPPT

| Ki (caspase-3 (Casp3)) [nM] | Ki (caspase-2 (Casp2); SEM) [µM] | Ki ([1]; SEM) [µM] | Ki (caspase-2 (Casp2)) [µM] | Ki [1] [µM] | SMILES |
| --- | --- | --- | --- | --- | --- |
| 60.3 | 0.0331 | 0.0646 |  |  | CC(=O)N[C@H](C(=O)N[C@@H](CC(=O)O)C(=O)N[C@H](C(=O)N[C@@H](C)C(=O)N[C@H](C=O)CC(=O)O)[C@@H](C)O)[C@@H](C)O [compound 55, (4S,7S,10S,13S,16S)-7-(Carboxymethyl)-16-formyl-4,10-bis[(R)-1-hydroxyethyl]-13-methyl-2,5,8,11,14-pentaoxo-3,6,9,12,15-pentaazaoctadecan-18-oic acid] (Ac-TDTAD-aldehyde) |
| 224 | 20 | 20.9 |  |  | CC(=O)NCCCC[C@H](NC(=O)[C@@H](NC(=O)[C@@H](NC(C)=O)[C@@H](C)O)C(C)C)C(=O)N[C@H](C=O)CC(=O)O [compound 30, (4S,7S,10S,13S)-10-(4-Acetamidobutyl)-13-formyl-4-[(R)-1-hydroxyethyl]-7-isopropyl-2,5,8,11-tetraoxo-3,6,9,12-tetraazapentadecan-15-oic acid] (Ac-TVK(Ac)D-aldehyde) |
| 9550 |  |  | > 100 |  | CC(=O)NCCCC[C@H](NC(=O)[C@@H](NC(C)=O)C(C)C)C(=O)N[C@H](C=O)CC(=O)O [compound 31, (S)-3-{(S)-6-Acetamido-2-[(S)-2-acetamido-3-methylbutanamido]hexanamido}-4-oxobutanoic acid] (Ac-Val-Lys(Ac)-Asp-aldehyde) |
| 5750 |  |  |  | > 100 | CC(=O)N[C@H](C(=O)N1CCC[C@H]1C(=O)N[C@H](C=O)CC(=O)O)C(C)C [compound 17, (S)-3-[(S)-1-(Acetyl-L-valyl)pyrrolidine-2-carboxamido]-4-oxobutanoic acid] (Ac-Val-Pro-Asp-aldehyde) |

— article PMC9616052 (Archiv der Pharmazie, 2022)
